Assay outcomes as filed in PubChem BioAssay.
Only some compounds are listed: those with a hit (about 0.93% of all), similar ones and a draw of the others.
MMP13 inh – human MMP13 inhibitors, primary screen, biochemical, FRET peptide cleavage. actives 0.07% (n = 65,000). Collagenase 3 (Homo sapiens), P45452. inhibition, % at 4 µM. MMP-13 fTHP FRET cleavage, Mca fluorescence;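 active = inhibition above the mean of compound-free control plate wells plus 3 SD, cut at about 14% in these data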
JNK3 blocker – JNK3 kinase activity inhibitors, primary screen, biochemical, human, purified enzyme. HTS. actives 0.61% (n = 60,000). inhibition, % at 8 µM; in the data active = inhibition above about 17%
HePTP inh – inhibitors of human HePTP phosphatase, primary screen, biochemical, absorbance, leukemia target. Tyrosine-protein phosphatase non-receptor type 7 (Homo sapiens), P35236. actives 0.64% (n = 110,000). AID 521, 2006. inhibition, % at 20 µM. recombinant HePTP phosphatase activity, OD absorbance; in the data active = inhibition above about 50%
Target sequence (P35236 whole entry, looked up): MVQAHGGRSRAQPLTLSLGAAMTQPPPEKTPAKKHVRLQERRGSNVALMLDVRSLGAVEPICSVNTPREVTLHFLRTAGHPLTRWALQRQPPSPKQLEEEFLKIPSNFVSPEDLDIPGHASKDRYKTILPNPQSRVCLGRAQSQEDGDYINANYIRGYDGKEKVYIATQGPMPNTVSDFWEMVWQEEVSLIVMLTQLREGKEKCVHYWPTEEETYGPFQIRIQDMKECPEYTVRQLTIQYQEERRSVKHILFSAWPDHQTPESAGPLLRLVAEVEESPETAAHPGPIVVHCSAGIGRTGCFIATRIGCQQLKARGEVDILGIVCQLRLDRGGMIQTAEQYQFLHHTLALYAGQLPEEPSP
HEK293 NFkB inh – inhibitors of PMA/ionomycin-induced NF-kB reporter, primary screen, antigen receptor NF-kB inhibitor project, cell-based, HEK-293 luciferase reporter, luminescence. HEK-293 NF-kB luciferase reporter. inhibition, % at 3 µM. actives 0.21% (n = 62,000). AID 465, 2006;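 active = inhibition above the mean of all tested compounds plus 3 SD, cut at about 40% in these data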
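Signal: luciferase luminescence; Material: HEK-293 cells with stable firefly luciferase reporter driven by four HIV NF-kB elements; Probe or stimulus: PMA with ionomycin; Replication: tested once; Times: 1 h compound pretreatment, then 16 h stimulation at 37 °C, 5% CO2; Benchmarks: DMSO and 10 µM reference inhibitor; Evaluation: per-plate % inhibition versus controls.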
Numbers stand for hits; 0 = inactive; - = no result given.

SMILES | MMP13 inh | JNK3 blocker | HePTP inh | HEK293 NFkB inh
COP(=O)(OC)C(Nc1cccc([N+](=O)[O-])c1)c1cccc([N+](=O)[O-])c1 (centres undefined) | - | - | 0 | -
O=C(/C=C/c1ccc(Cl)cc1Cl)Nc1nn[nH]n1 | - | - | 87 | -
COc1ccc(C(=O)N2CCN(C(=O)c3ccc(-c4ccccc4)cc3)CC2)cc1OC | - | - | 0 | -
CCOC(=O)CCc1nc2ccccc2[nH]1 | 0 | 0 | 0 | 0
CCCCCC12CCC(O)(CC1)C/C2=N/NS(=O)(=O)c1ccc(C)cc1 | - | - | 0 | -
CCCOc1ccc(/C=N/NS(=O)(=O)c2ccc3ccccc3c2)cc1OC | - | - | 103 | -
O=C(O)c1cc(C(=O)O)c(-c2ccccc2)c(C(=O)O)c1 | - | - | 0 | -
O=C1OC(c2ccc(Oc3ccccc3)cc2)=C/C1=C/c1ccco1 | - | - | 101 | -
S=C(Nc1ccccc1)N1CCN(C(c2ccccc2)c2ccccc2)CC1 | - | - | 0 | -
CC1(C)Cc2c(sc3ncnc(NCc4ccccc4)c23)CO1 | - | - | 105 | -
Cc1ccccc1-n1nc(C)c2cc(C(=O)N3CCOCC3)sc21 | 0 | 23 | 0 | 0
Cc1ccc(Nc2cc(-n3nc(C)cc3C)ncn2)cc1 | 0 | 30 | 0 | 0
CCN(CC)c1ccc2c(c1)OC(N)=C(C#N)C2c1cccnc1 (centres undefined) | 0 | 0 | 0 | 53
CCOC(=O)C1=C(O)/C(=C/c2ccc(C)cc2)SC1=Nc1ccc(C)cc1 | - | - | 54 | -
O=C(CC1CCCCC1)Nc1ccc(Br)cc1 | - | - | 0 | -
CC(=O)NC(=O)c1ccccc1OCC(=O)c1ccc(Br)cc1 | - | - | 55 | -
Cc1cc(C)c2nc3s/c(=C/c4cccn4-c4ccc([N+](=O)[O-])cc4)c(=O)n3c2c1 | - | - | 85 | -
O=C(COc1ccc2ccccc2c1)Nc1cccc2ccccc12 | - | - | 0 | -
CNc1ccc2[nH]nc3c2c1C(=O)c1ccccc1-3 | - | - | 0 | -
CC1=CC(=C2C(=O)c3ccccc3C2=O)C=C(C)N1Cc1ccco1 | 0 | 34 | 0 | 0
COc1ccc(CC(=O)Nc2cc(C)ccn2)cc1 | 0 | 27 | 0 | 0
Cc1ccc(C)n1-c1ccc(O)c(C(=O)O)c1 | - | - | 104 | -
O=C1c2ccccc2C(=O)c2c1cccc2S(=O)(=O)Nc1ccc(Cl)cc1 | - | - | 0 | -
COc1ccc(N2C(=O)/C(=C\c3cccc(OC)c3O)SC2=S)cc1 | - | - | 0 | -
Cc1ccc(-c2ccc(OCC(=O)Nc3ccccc3C(N)=O)cc2)cc1 | - | - | 0 | -
SMILES | MMP13 inh | JNK3 blocker | HePTP inh | HEK293 NFkB inh
c1ccc(Nc2nc(-c3cccs3)cs2)nc1 | 0 | 0 | 0 | 0
CC(=O)NS(=O)(=O)c1ccc(NC(=O)/C=C/c2ccc(F)cc2)cc1 | - | - | 74 | -
COc1ccc(C(=O)n2nc(-c3ccccc3)nc2N)cc1OC | 0 | 49 | 0 | 0
O=C(N/N=C\c1ccc([N+](=O)[O-])o1)c1nc(-c2ccccc2)cc(-c2ccccc2)n1 | - | - | 51 | -
Cc1cc(C)c2nc3s/c(=C\c4ccc(-c5cc(C)c(C)cc5[N+](=O)[O-])o4)c(=O)n3c2c1 | - | - | 0 | -
COc1ccc(-c2noc(CCCC(=O)O)n2)cc1 | 0 | 0 | 0 | 52
O=C(O)c1cc(-c2ccc(/C=C3/Sc4ccccc4C3=O)o2)ccc1O | - | - | 102 | -
CC(=O)Nc1ccc(NS(=O)(=O)c2ccc(C(C)(C)C)cc2)cc1 | - | - | 96 | -
O=C1CC(c2ccccc2)CC2=C1C(c1ccc(OC(F)(F)F)cc1)Nc1ccccc1N2 (centres undefined) | - | - | 0 | -
CCOc1ccc(N2C(=O)NC(=O)/C(=C\c3ccc(I)o3)C2=O)cc1 | - | - | 0 | -
O=C1/C(=C/c2c(F)cccc2Cl)SC(=S)N1CCc1ccccc1 | - | - | 0 | -
c1cnc(Nc2nc(-c3cccs3)cs2)nc1 | - | - | 102 | -
O=C1NC(=S)N(c2ccccc2F)C(=O)/C1=C/c1ccc(I)o1 | - | - | 104 | -
O=[N+]([O-])c1ccc(/C=N\Nc2nc(-c3ccccc3)c3cc(Cl)ccc3n2)o1 | - | - | 0 | -
CCOc1ccc(N2C(=O)/C(=C/c3ccc(I)o3)C(=O)NC2=S)cc1 | - | - | 103 | -
Cc1cc(C(F)F)n2ncc(C(=O)NCc3ccccc3C(F)(F)F)c2n1 | 0 | 19 | 0 | 0
O=C1NC(=O)/C(=C/c2ccc(-c3ccc(O)c(C(=O)O)c3)o2)S1 | - | - | 102 | -
CCOC(=O)c1ccc(-c2ccc(/C=C3\Sc4ccccc4C3=O)o2)cc1 | - | - | 0 | -
O=C(NCCNc1cc(Cl)ccc1[N+](=O)[O-])c1ccccc1Cl | - | - | 0 | -
COc1ccc(OC)c(/C=N/Nc2nc(C)c(C)s2)c1 | - | - | 0 | -
CN(C)c1ccc(/C=N/N=C2/NC(=O)C(Cc3ccc(Cl)cc3)S2)cc1 (centres undefined) | - | - | 0 | -
Cc1ccc(C)n1-c1ccc(CC(=O)O)cc1 | - | - | 102 | -
CC(C)c1ccc(N2C(=O)NC(=O)/C(=C/c3ccc([N+](=O)[O-])o3)C2=O)cc1 | - | - | 88 | -
C=C(C)CSc1nnc2n(-c3ccc(C)cc3)c(=O)c3c4c(sc3n12)COC(C)(C)C4 | - | - | 0 | -
CNc1nc(Nc2cccc([N+](=O)[O-])c2)nc(OCC(F)(F)F)n1 | - | - | 105 | -
SMILES | MMP13 inh | JNK3 blocker | HePTP inh | HEK293 NFkB inh
CCOc1ccccc1NC(=O)Cn1nnc(C(=O)NCc2ccco2)c1N | 0 | 0 | 0 | 42
COC(=O)C1=C(C(=O)OC)SC(=C2C(=S)C(C)(C)N(C(=O)c3ccc4ccccc4c3)c3ccc(OC)cc32)S1 | - | - | 0 | -
N#Cc1cc2c(nc1SCC(=O)Nc1ccc(S(N)(=O)=O)cc1)CCC2 | - | - | 0 | -
Cc1ccc(-c2ccc(/C=C3/SC(=S)NC3=O)o2)cc1Cl | - | - | 0 | -
CCCc1nn(C)c2c1C(c1cccnc1)C(C#N)=C(N)O2 (centres undefined) | 0 | 0 | 0 | -
C=CCNC(=O)/C(=C\c1ccccc1)NC(=O)c1ccc(Cl)cc1Cl | - | - | 0 | -
CC(=O)c1ccc(-n2c(C)ccc2-c2ccccc2)cc1 | - | - | 0 | -
O=C1NC(=S)S/C1=C\c1ccc(-c2ccc(Cl)c(C(=O)O)c2)o1 | - | - | 101 | -
CCc1cc2c(C)c(CC)c(=O)oc2cc1OC | - | - | 0 | -
COc1ccc(Br)cc1/C=C/C(=O)Nc1ccc(OC(F)(F)F)cc1 | - | - | 0 | -
CCC(=O)N1c2ccccc2NC2=C(C(=O)CC(c3ccccc3)C2)C1c1cccc([N+](=O)[O-])c1 (centres undefined) | - | - | 0 | -
Cc1ccc(N(CC(=O)Nc2cccc(Br)c2)S(C)(=O)=O)cc1Cl | - | - | 0 | -
O=C1C(=O)N(c2cccnc2)C(c2ccc([N+](=O)[O-])cc2)/C1=C(\O)c1ccc(Cl)cc1 (centres undefined) | - | - | 0 | -
CCCOC(=O)c1c(-c2ccc(OC)c(OC)c2)csc1N | - | - | 104 | -
COc1ccc(N2C(=O)/C(=C/c3cc([N+](=O)[O-])cc(OC)c3O)SC2=S)cc1 | - | - | 104 | -
CCc1ccc(N2C(=O)/C(=C/c3ccc(I)o3)C(=O)NC2=S)cc1 | - | - | 105 | -
CCOC(=O)CCCc1sc(N)nc1-c1[nH]c(=O)[nH]c1C | 0 | 25 | 0 | 0
CCN1C(=S)SC(=O)C1=C1C=C(C)N(CCOC)C(C)=C1 | 27 | - | 0 | 0
CCCCNC(=O)CC1N=C2c3ccccc3N=C(SCC(=O)Nc3cccc(C)c3)N2C1=O (centres undefined) | 0 | - | 0 | 0
COc1cc(OC)cc(C(=O)N2CCN(c3ccc([N+](=O)[O-])cc3Cl)CC2)c1 | - | - | 0 | -
